EWS-Fli block – EWS/Fli transcriptional activity inhibition | 350,000 tested, 0.67% active | inhibition, % at 12.6 µM | AID 651661 | A673 NR0B1-luciferase reporter, viability-normalised;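 active = mean inhibition of at least 50% after viability correction, with every replicate also passing that limit; inconclusive = mean reaches 50% but only one of two replicates passes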;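 note: firefly luciferase signal divided by Alamar Blue viability fluorescence both relative to DMSO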
GSIS activator – GLuc luminescence reporter in INS-1E cells, primary screen for activators of glucose-dependent secretion of insulin. 370,000 tested, 0.61% active. activation, % at 16.6 µM. AID 743287. INS-1E GLuc reporter insulin secretion, 2-3 h;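 active = lowest replicate activation of at least 40%, so every replicate reaches that level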;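 note: 0% = median of neutral control wells and 100% = median of IBMX positive control wells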
MLL AF4-AF9 inh – blocks AF4 peptide binding to human AF9 | P42568 | AlphaScreen, biotin-AF4 peptide binding to FLAG-AF9 | inhibition, % at 10 µM | 350,000 tested, 0.47% active | AID 651704;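 active = every replicate reaching a set inhibition limit, whatever the replicate mean, cut at about 25% in these data; inconclusive = mean inhibition reaches that limit but some replicates miss it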;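 note: 0% = plate neutral control median and 100% = total signal loss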
Target sequence (P42568 whole entry, looked up): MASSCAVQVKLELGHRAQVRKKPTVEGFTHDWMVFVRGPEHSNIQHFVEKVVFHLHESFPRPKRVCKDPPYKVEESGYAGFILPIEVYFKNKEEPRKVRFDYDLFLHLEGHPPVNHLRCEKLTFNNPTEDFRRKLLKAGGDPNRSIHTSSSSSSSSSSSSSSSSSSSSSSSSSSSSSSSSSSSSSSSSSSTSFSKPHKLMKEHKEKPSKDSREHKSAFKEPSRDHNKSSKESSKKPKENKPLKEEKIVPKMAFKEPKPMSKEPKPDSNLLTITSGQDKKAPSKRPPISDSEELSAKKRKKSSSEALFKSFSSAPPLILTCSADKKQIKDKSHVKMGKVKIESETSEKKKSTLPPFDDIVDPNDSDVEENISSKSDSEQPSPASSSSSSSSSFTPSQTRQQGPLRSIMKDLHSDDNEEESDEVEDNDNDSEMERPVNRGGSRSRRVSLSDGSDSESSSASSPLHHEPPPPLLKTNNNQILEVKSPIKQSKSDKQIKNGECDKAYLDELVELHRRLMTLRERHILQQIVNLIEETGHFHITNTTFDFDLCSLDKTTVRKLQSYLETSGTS
XiGFP reactiv – reactivates the inactive X chromosome in mouse fibroblasts. XiGFP mouse fibroblasts, % GFP-positive cells imaging, 3 d; cells co-treated with 5-aza-dC sensitizer; scaled so ellipticine positive control = 100%. activation, % at 7.58 µM. 360,000 tested, 0.055% active;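 active = mean normalized replicate activation at least 10% and every replicate at or above 10%; inconclusive = only one of the two criteria met; inactive = mean below 10% and not all replicates reach 10%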;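 note: 0% = median of on-plate neutral control wells and 100% = ellipticine 6 µM median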
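Schedule: 3 d treatment, 15 min room-temperature fixation; system: 68-5-11 XiGFP fibroblast line; buffer or medium: DMEM plus 5-aza-dC sensitizer; control set: ellipticine 6 µM positive control; compound: one concentration, pinned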
PGC1a acetyl inh – lowers PGC1a acetylation signal in U2OS cells; AlphaScreen anti-acetyl-lysine; with virally co-expressed GCN5 acetyltransferase; inhibition, % at 15.6 µM; 350,000 tested, 0.17% active;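 active = every replicate shows inhibition of at least 40%; inconclusive = mean inhibition at least 40% but some replicate below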;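 note: 0% = neutral control wells and 100% = positive control wells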
PAX8 inh HTS – inhibitors of PAX8 transcriptional activity in RMG-I cells; inhibition, % at 12.6 µM; RMG-I TPO-luciferase reporter, SteadyGlo, 24 h; 360,000 tested, 1.2% active;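 active = mean replicate inhibition at least 60% with every replicate also reaching 60%; inconclusive = only one of the two criteria is met; inactive = mean below 60% and not all replicates reaching 60%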;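 note: luciferase light reporting Pax8 driven TPO promoter activity; plate controls were median of neutral control wells for no effect and mitoxantrone controls for full effect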
* hit, by the source's call; ? = inconclusive; · = no result given; ! = not confirmed by another sample. Sampled rows, rich in hits. Any-hit rate of the full collection: about 2.1%.

SMILES	EWS-Fli block	GSIS activator	MLL AF4-AF9 inh	XiGFP reactiv	PGC1a acetyl inh	PAX8 inh HTS
Cn1c(CCN2CCN(c3ccccn3)CC2)nc2cc(NS(=O)(=O)c3ccccc3)ccc21	·	-2	-9	0	15	72*
C[C@@H]1ON(C)[C@H]2C[C@H]3c4[nH]c5cccc(-c6ccccc6)c5c4CCN3C[C@@H]12	0	-10	·	0	·	-23
Cc1ccc(N(CC(=O)NCCc2ccc(F)cc2)S(=O)(=O)c2ccc(Cl)c([N+](=O)[O-])c2)c(C)c1	5	-8	-11	0	29	78*
CCN=c1sc(C(=O)OC)cc(=O)n1CC	·	·	·	·	5	·
CC(=O)c1ccc(N2CCN(C(=O)c3ccc(Cl)c(NC4=NC5CS(=O)(=O)CC5S4)c3)CC2)cc1 (centres undefined)	·	1	-1	0	-10	-40
CCc1ccc(C(=O)COC(=O)C(Cc2ccccc2)NC(=O)c2ccc(Cl)cc2)cc1 (centres undefined)	·	·	·	·	3	-13
CCOc1ccc(CCNC(=O)CSC(=S)N2CCCC2)cc1OCC	-8	41*	-2	0	0	-10
COc1ccc2c3c([nH]c2c1)[C@H](CO)N(C(=O)C1CC1)CC31CCN(Cc2cccc(F)c2)CC1	36	0	6	1	·	69*
O=C1c2ccc(-c3ccc4c(c3)C(=O)N(CCCO)C4=O)cc2C(=O)N1CCCO	10	-8	-4	0	70*	21
C=CCn1cc(/C=C/c2cc[n+](C)cc2)c2ccccc21	25	·	4	0	·	93*
Cc1ccc(NC(=O)c2c([N+](=O)[O-])c(C(C)(C)C)nn2C)c(C)c1	-6	-4	3	0	·	128*
CO[C@@H]1CN(C)C(=O)c2ccc(NC(=O)c3ccc(F)cc3)cc2OC[C@@H](C)N(C(C)=O)C[C@@H]1C	-7	4	0	0	-3	-12
Cc1ccccc1-c1cnc2c(c1)C(=O)N([C@@H](C)CO)C[C@@H](C)[C@@H](CN(C)C(=O)CN(C)C)O2	-6	13	-1	0	10	·
CS(=O)(=O)Nc1ccc2c(c1)[C@@H]1C[C@H](CC(=O)NCc3ccc(Oc4ccccc4)cc3)O[C@@H](CO)[C@@H]1O2	43	-25	-1	0	-18	85*
CCCOc1ccc(C(=O)CCN2CCCCC2)cc1	·	·	·	·	-13	·
COC(=O)c1sc(NC(=O)/C=C/c2ccc(C)cc2)nc1C	·	67*	·	1	3	-22
N#CCC(=O)Nc1nc(-c2ccc3c(c2)OCCO3)cs1	-48	-7	1	0	·	-84
C[C@@H]1CCCCO[C@@H](CN(C)C(=O)C2CCCCC2)[C@H](C)CN([C@H](C)CO)C(=O)c2cc(NC(=O)Nc3ccc(F)cc3)ccc2O1	17	-13	8	0	-5	86*
C=CCN(Cc1ccc(OC)c(OC)c1)C(=O)N1CCOCC1	1	53*	0	0	5	6
CC(C)CC#Cc1ccc([C@@H]2[C@H]3CN(S(C)(=O)=O)CC(=O)N3[C@H]2CO)cc1	·	26	·	0	·	·
Cc1ccnc(N2C(=O)c3cccc4c([N+](=O)[O-])ccc(c34)C2=O)c1	66*	0	-7	·	30	·
Cc1ccc(S(=O)(=O)N2CCC(C(=O)Nc3ccc(S(=O)(=O)N4CCCC4)cc3)CC2)cc1C	11	9	6	0	-16	67*
C[C@@H]1CN([C@H](C)CO)C(=O)c2cc(C#C[C@@H](C)O)cnc2O[C@H]1CN(C)C(=O)c1ccccc1F	-1	16	-1	0	25	·
CN1c2ccc(C3=CCCCC3)cc2[C@H]2[C@H](CCN2C(=O)NC2CCCC2)[C@@H]1CO	7	·	19	·	-22	·
CCOc1ccc(-n2c(-c3ccc(Br)cc3)c[n+]3c2CCCCC3)cc1	35	-71	2	0	-10	95*
SMILES	EWS-Fli block	GSIS activator	MLL AF4-AF9 inh	XiGFP reactiv	PGC1a acetyl inh	PAX8 inh HTS
C[C@@H]1CN([C@H](C)CO)C(=O)c2cc(C#CC3(O)CCCC3)cnc2O[C@@H]1CN(C)Cc1ccccn1	3	37	-2	-2	3	-9
O=C1C[C@@](C(=O)NCCN2CCOCC2)(c2ccc([N+](=O)[O-])cc2)[C@@H](c2ccc(CO)cc2I)N1CC12CC3CC(CC(C3)C1)C2	21	·	27*	·	27	40
CCOC(=O)C(C)n1cnc2c(nnn2-c2ccc(C)cc2)c1=O (centres undefined)	·	5	·	·	67*	·
C[C@@H]1CN([C@@H](C)CO)C(=O)CCCn2nncc2CO[C@H]1CN(C)S(=O)(=O)c1ccc(Cl)cc1	1	-1	-1	0	97*!	102*!
CO[C@@H]1CN(C)C(=O)c2cc(NC(=O)NC(C)C)ccc2OC[C@H](C)NC[C@@H]1C	11	5	·	0	14	-20
COCC(=O)Nc1ccc2c(c1)C(=O)N(C)C[C@H](OC)[C@H](C)CN(C(C)=O)[C@@H](C)CO2	3	17	-1	0	0	·
O=C(C1CCC1)N1C[C@@H]2[C@H](c3ccccc31)[C@H](CO)N2C(=O)Nc1cccc(F)c1	3	-3	35*	0	-11	-6
COc1ccc(/C=C2/SC(=S)N(CCCC(=O)Nc3cccc(O)c3)C2=O)cc1	-3	5	10	0	1	77*
Cc1ncc(CSc2nccc(=O)[nH]2)c(CO)c1O	-2	81*	-1	0	-4	6
C#Cc1cccc(-n2nnc(C(=O)OC)c2-c2ccccc2)c1	8	40*	0	0	·	23
C[C@@H]1CN([C@@H](C)CO)C(=O)c2cc(NC(=O)Cc3ccccc3)ccc2O[C@@H](C)CCCCO[C@H]1CN(C)Cc1ccc(C(=O)O)cc1	4	14	3	0	-5	-7
CCN1/C(=C/c2cccc[n+]2C)Sc2ccc(OC)cc21	38	-18	2	0	·	71*

Bioassay records as filed in PubChem.
